Screening results as filed in PubChem BioAssay.
A selection: hits, their analogues and other compounds. The true share with any hit is near 2.8%.
ARFGAP1 inhibitor: rat ARFGAP1 inhibition | Q62848 | inhibition, % at 16.5 µM | 0.26% of 360,000 active | Arfgap1-stimulated ARF1 GTP hydrolysis, GDP FP detection | AID 651572;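 active = inhibition above a per-plate limit, mean inhibition of low control wells plus 3 SD, cut at about 25% in these data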;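 also: 0% = DMSO wells with enzyme and 100% = wells lacking Arfgap1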
Target sequence (Q62848 1-136 limits assumed): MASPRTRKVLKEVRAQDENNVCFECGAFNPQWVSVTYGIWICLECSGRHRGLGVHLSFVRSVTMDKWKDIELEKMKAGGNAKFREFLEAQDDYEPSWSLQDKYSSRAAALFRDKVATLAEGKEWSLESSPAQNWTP
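Material: truncated rat Arfgap1 GAP domain; Incubation: compound-enzyme preincubation 20 min, reaction 120 min, detection 60 min, 25 °C; Read-out: percent inhibition of Arfgap1-stimulated GTP hydrolysis; Technique: FP, GDP Alexa 633 tracer displaced from anti-GDP antibody, 620/688 nm; Controls: No-Arfgap1 wells (100%) versus DMSO full-reaction wells (0%); Replication: single well per compound.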
ASAP1 GAP inh: inhibitors of human ASAP1 ArfGAP activity; Q9ULH1; ASAP1-stimulated ARF1 GTP hydrolysis, GDP FP detection; inhibition, % at 16.5 µM; 0.19% of 360,000 active; AID 624377; in the data active = inhibition above about 25%;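 also: 0% = vehicle with enzyme and substrate and 100% = no enzyme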
Target sequence (Q9ULH1 325-724 limits assumed): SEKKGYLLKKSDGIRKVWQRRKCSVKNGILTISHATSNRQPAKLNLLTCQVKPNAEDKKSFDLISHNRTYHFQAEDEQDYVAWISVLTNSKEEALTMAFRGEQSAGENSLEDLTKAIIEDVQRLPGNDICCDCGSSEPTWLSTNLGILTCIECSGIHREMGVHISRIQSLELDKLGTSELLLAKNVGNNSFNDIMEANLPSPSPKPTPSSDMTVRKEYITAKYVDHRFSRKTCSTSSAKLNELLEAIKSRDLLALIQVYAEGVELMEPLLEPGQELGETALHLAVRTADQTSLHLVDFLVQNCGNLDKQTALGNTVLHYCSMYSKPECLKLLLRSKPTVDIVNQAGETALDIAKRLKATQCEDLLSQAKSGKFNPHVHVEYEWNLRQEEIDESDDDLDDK
pPAFAH inh: pPAFAH (human) enzyme inhibition. recombinant pPAFAH, FP-rhodamine probe fluorescence polarization. 1.5% of 330,000 active. Q13093. inhibition, % at 3.39 µM;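 active = inhibition above the mean inhibition across the screen plus 3 SD, cut at about 25% in these data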;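 also: inhibitors block binding of the rhodamine activity-based probe so polarization drops; 0% = enzyme with DMSO and 100% = wells lacking pPAFAH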
PAFAH2 inh: inhibitors of human PAFAH2; AID 492956; inhibition, % at 3.39 µM; recombinant PAFAH2, FP-rhodamine activity probe, fluorescence polarization; Q99487; 0.99% of 340,000 active;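 active = inhibition above the mean over all tested compounds plus 3 SD, cut at about 30% in these data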;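 also: inhibitors block probe labeling of enzyme so polarization drops; 0% = enzyme with DMSO and 100% = wells lacking PAFAH2 protein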
PAFAH1B3 inh: inhibitors of human PAFAH1B3; Q15102; recombinant PAFAH1B3, FP-rhodamine probe, fluorescence polarization; inhibition, % at 3.39 µM; 0.28% of 340,000 active; AID 492972;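 active = inhibition above the screen-wide average of all tested compounds plus 3 SD, cut at about 25% in these data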;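 also: 0% = enzyme with DMSO only and 100% = wells lacking PAFAH1B3 protein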
PAFAH1B2 FP inh: PAFAH1B2 (human) inhibition. inhibition, % at 3.39 µM. recombinant PAFAH1B2, FP-rhodamine activity probe, fluorescence polarization. P68402. 1.2% of 340,000 active;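 active = inhibition above the mean of all tested compounds plus 3 SD, cut at about 24% in these data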;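 also: 0% = enzyme with DMSO and 100% = wells lacking PAFAH1B2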
Numbers without * were called inactive; nt = no result shown.

SMILES	ARFGAP1 inhibitor	ASAP1 GAP inh	pPAFAH inh	PAFAH2 inh	PAFAH1B3 inh	PAFAH1B2 FP inh
CC(CCc1ccccc1)NC(=O)COC(=O)c1ccc([N+](=O)[O-])cc1 (stereo unspecified)	0	0	11	1	14	6
N#C/C(=C\c1cccs1)c1nc2ccccc2[nH]1	4	-1	14	2	2	3
O=C(COC(=O)C1(c2ccc(F)cc2)CCCC1)N1CCc2ccccc21	5	-1	-6	-1	6	28*
CCCN(CCC)Cc1cc(=O)oc2cc(C)cc(C)c12	1	-1	nt	nt	nt	nt
CCCc1ccc(OCc2ccc(C(=O)N3CCSCC3)o2)cc1	-6	9	25*	-4	9	1
Cc1ccc(S(=O)(=O)c2c(N)n(CCCN(C)C)c3nc4ccccc4nc23)cc1	1	-3	9	4	13	5
COc1ccc(NC(=O)COC(=O)CC2CCCC2)cc1Cl	13	8	27*	43*	9	-4
CSCCC(C(=O)N(C)CC(=O)Nc1cccc(F)c1)N1C(=O)c2ccccc2C1=O (stereo unspecified)	-10	6	-1	0	7	4
CCCCCSc1nnc(-c2cc(Br)ccc2N)c(=O)[nH]1	-4	-1	6	11	8	27*
O=c1ccc2cc3c([nH]c4ccc(Br)cc43)oc-2c1O	13	15	79*	52*	45*	42*
OCCSc1nnc(Nc2ccccc2)s1	6	12	25*	-7	-1	1
CCCCCCCCN1C(=O)[C@H](CC(=O)NCCC(C)C)C[C@@]2(C(=O)OCC)CCCC=C12	0	16	nt	nt	nt	nt
O=C(CN1CCN(c2ccc(F)cc2)CC1)Nc1ccc(S(=O)(=O)N2CCOCC2)cc1	-10	-6	5	0	3	2
Nc1nc(-c2ccccc2)c(N=Nc2cccc3ccccc23)s1	10	7	31*	-2	6	3
O=C(N/N=C/c1ccc(Cl)cc1)c1ccc2c(c1)OCO2	12	3	0	4	7	6
CC(=O)Nc1ccc(S(=O)(=O)NCCNS(=O)(=O)c2ccc(NC(C)=O)cc2)cc1	-2	0	1	11	4	0
CCN(C(=O)CSc1nc2cc(C(F)(F)F)ccc2n1Cc1ccccc1)C1CCS(=O)(=O)C1 (stereo unspecified)	6	-5	29*	6	8	-2
Cc1nc(C)c(-c2ccc(SCc3ccccc3C)nn2)s1	-8	14	3	16	13	4
O=C(NCc1cccnc1)c1cc(Sc2cccc(Cl)c2)nc2ccccc12	-3	-2	33*	10	-4	2
COc1ccc(NS(=O)(=O)c2ccc(O)c(NS(=O)(=O)c3ccc(NC(C)=O)cc3)c2)cc1	10	21	18	5	5	13
O=C(CCc1c[nH]c2ccccc12)NCCc1ccc(Cl)cc1	13	-11	0	10	3	28*
O=C(COc1ccc(Cl)cc1)Nc1ccc(N2CCN(C(=O)c3ccco3)CC2)cc1	5	-4	17	11	9	-1
Cc1ccc(-c2cn(-c3ccccc3)c(SCC(N)=O)n2)cc1C	9	5	30*	8	2	-4
CCN1CCN(c2ccc(NC(=O)CCc3c(C)nc4c(-c5ccc(F)cc5)c(C)nn4c3C)cc2)CC1	0	4	10	0	-3	5
CC1(C)c2[nH]c3ccccc3c2C[C@H]2C(=O)N(Cc3cccc(F)c3)C(=O)N21	9	6	6	8	8	5
SMILES	ARFGAP1 inhibitor	ASAP1 GAP inh	pPAFAH inh	PAFAH2 inh	PAFAH1B3 inh	PAFAH1B2 FP inh
Cc1ccc(-c2cc(-c3ccco3)c3c(N)c(C(=O)NN)oc3n2)cc1	10	-18	32*	22	13	5
C/C(=N/NC(=O)CN1CCN(S(=O)(=O)c2ccc(Br)cc2)CC1)c1ccco1	-8	-9	3	4	4	27*
CCOc1cccc(CNc2ccc(O)cc2)c1OCc1ccccc1Cl	-8	6	32*	2	6	5
Cc1ccc(NCC(=O)N/N=C/c2cc(O)ccc2[N+](=O)[O-])cc1	-12	-4	30*	nt	nt	nt
N#CCC(=O)c1sccc1-n1cccc1	5	1	34*	3	6	11
CCOc1ccc(C(=O)NC(=S)N2CCN(c3ccc(C(F)(F)F)cc3[N+](=O)[O-])CC2)cc1	7	6	8	5	-1	0
CC(C)Oc1cccc(NC(=O)C2(C)CCN2C(=O)C(C)C)c1 (stereo unspecified)	4	-9	nt	nt	nt	nt
C[C@@H]1Cn2cnc(C(=O)N[C@@H](C)c3ccccc3)c2C(=O)N1	-4	17	nt	nt	nt	nt
O=C(Nc1ccc2nc(-c3ccco3)c(-c3ccco3)nc2c1)N1CCCCCC1	nt	nt	69*	nt	nt	nt
Cc1cccc(-n2c(SCc3cc(=O)n4ccsc4n3)nc3ccccc32)c1	-7	6	26*	-14	-6	-13
CCOC(=O)[C@]12CCC=C1N(Cc1ccc3c(c1)OCO3)C(=O)[C@H](CC(=O)N1CCCCC1)C2	9	-9	nt	nt	nt	nt
COc1cccc2c1C(=O)c1c(O)c3c(c(O)c1C2=O)C[C@@](O)(C(=O)CO)C[C@@H]3OC1CC(N)C(O)C(C)O1 (stereo partly specified)	3	0	nt	54*	52*	52*
CCOC(=O)N1CCN(S(=O)(=O)c2ccc(C(=O)NNc3nc4cc(C)cc(C)c4s3)cc2)CC1	nt	nt	28*	14	16	2
Nc1cc2nsnc2cc1Br	22	-6	4	56*	59*	43*
O=C(O)CC/C(=C\c1ccc(N2CCOCC2)c([N+](=O)[O-])c1)c1nc2ccccc2s1	1	-3	nt	2	0	92*
O=C(Nc1ccccc1OC(=O)c1ccccc1)c1ccccc1	17	0	nt	1	10	7
COc1ccccc1C/C(N)=N/OC(=O)COc1cccc(C)c1C	4	5	0	-9	4	7
S=C(Nc1ccccc1)N1CCOCCOCCN(C(=S)Nc2ccccc2)CCOCCOCC1	-5	-3	5	-2	-4	-4
CC(C)c1ccc(S(=O)(=O)/N=C2/C=C(Sc3ncn[nH]3)C(=O)c3ccccc32)cc1	nt	nt	9	51*	49*	46*
CC(C)(c1ccc(O)cc1)c1ccc(O)cc1	10	-3	-9	-4	9	48*
O=C(O)c1ccc2nc(-c3ccccc3)c(-c3ccccc3)nc2c1	0	8	6	-2	0	22
CS(=O)(=O)c1ccc(C(=O)OCC(=O)Nc2cccnc2Cl)cc1[N+](=O)[O-]	nt	nt	-1	12	4	-5
